# Compound activity from PubChem BioAssay.
# Only some compounds are listed: those with a hit (about 5.9% of all), similar ones and a draw of the others.
# T cruzi growth – T. cruzi intracellular proliferation inhibitors, primary screen, cell-based, beta-gal Tulahuen parasites, NIH3T3 host, luminescence. T. cruzi beta-gal in NIH3T3, GalScreen luminescence, 90 h. inhibition, % at 8.34 µM. 5.9% of 77,000 active. AID 624255, 2012;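 active = mean inhibition above about 93%, with at least 55% of replicates each passing it, limit read from the data, passing the limit was not always enough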
# IDH1 R132H inh – inhibitors of IDH1 R132H reductase, primary screen, biochemical, plate reader, single point | diaphorase/resazurin fluorescence, 60 min | 0.18% of 70,000 active | Isocitrate dehydrogenase [NADP] cytoplasmic (Homo sapiens), O75874 | inhibition, % at 10 µM; in the data active = inhibition above about 34%
# Pf Dd2 inh – P. falciparum Dd2 growth inhibitors, primary screen, SYBR Green fluorescence, single dose replicates; 72 h; active compounds read low; activity change, % at 10 µM; 2.3% of 94,000 active; AID 1159554, 2015; in the data active = activity change below about -80%
# GASC1 inh – inhibitors of GASC-1 (KDM4C) histone demethylase, primary screen, biochemical, single concentration HTS; Lysine-specific demethylase 4C (Homo sapiens), Q9H3R0; GST-KDM4C 2-372, H3K9me3 peptide, LANCE TR-FRET; inhibition, % at 12.5 µM; 0.15% of 96,000 active; AID 720574, 2013;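 active = mean replicate inhibition above about 25%, with at least 55% of replicates also reaching it, limit read from the data, passing the limit was not always enough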
# Target sequence (Q9H3R0 2-372 limits assumed): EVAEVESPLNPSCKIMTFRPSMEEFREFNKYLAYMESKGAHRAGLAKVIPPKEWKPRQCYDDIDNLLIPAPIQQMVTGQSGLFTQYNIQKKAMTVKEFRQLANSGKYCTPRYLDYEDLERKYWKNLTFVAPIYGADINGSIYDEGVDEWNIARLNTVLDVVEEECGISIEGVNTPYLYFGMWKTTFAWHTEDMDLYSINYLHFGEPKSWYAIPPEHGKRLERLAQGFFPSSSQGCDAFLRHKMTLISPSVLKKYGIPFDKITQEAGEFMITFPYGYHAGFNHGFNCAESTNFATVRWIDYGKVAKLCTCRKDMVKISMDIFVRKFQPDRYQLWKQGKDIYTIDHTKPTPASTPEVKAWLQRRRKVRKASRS
#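 Test system: N-terminal GST-fused human GASC-1 (KDM4C) fragment, residues 2-372; quantity: GASC-1 enzyme at 10 nM final in reaction; dosing: single dose; schedule: 30 min demethylation and 1 h detection at room temperature; signal: LANCE TR-FRET, excitation 340 nm, emissions 618 and 671 nm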
# Hits are given with their value; . = inactive; / = no result given; ! = not active in a repeat.
SMILES,T cruzi growth,IDH1 R132H inh,Pf Dd2 inh,GASC1 inh
COc1ccccc1-c1cnc2c(c1)C(=O)N([C@H](C)CO)C[C@H](C)[C@H](CN(C)CC1CCCC1)O2,.,.,.,.
COc1ccc2c3c([nH]c2c1)[C@@H](CO)N(C(=O)Nc1ccc(F)cc1)CC31CN(Cc2ccccc2OC)C1,/,/,-92,.
CC(C)CC#Cc1cnc2c(c1)C(=O)N([C@H](C)CO)C[C@@H](C)[C@@H](CN(C)Cc1ccc(F)cc1)O2,.,.,.,.
COc1ccc2c3c([nH]c2c1)[C@@H](CO)N(Cc1ccccc1)CC31CN(C(=O)Cc2ccccc2)C1,/,/,-84,/
COc1ccc(S(=O)(=O)Nc2ccc3c(c2)C(=O)N([C@H](C)CO)C[C@H](C)[C@@H](CN(C)S(=O)(=O)c2ccc(Cl)cc2)OCCCC[C@H](C)O3)cc1,.,.,.,.
CC(C)NC(=O)Nc1ccc2c(c1)C(=O)N([C@H](C)CO)C[C@H](C)[C@H](CN(C)C(=O)Nc1cccc3ccccc13)OCCCC[C@@H](C)O2,.,.,.,.
COc1ccc2c3c(n(C)c2c1)[C@H](CO)N(C(=O)Nc1ccc(F)cc1)CC31CN(Cc2cccnc2)C1,/,/,-89,.
C[C@H](CO)N1C[C@H](C)[C@H](CN(C)C(=O)CCC(F)(F)F)OCc2cn(nn2)CCCC1=O,.,/,.,.
COCC(=O)N1[C@H](C#N)[C@@H](c2ccccc2-c2ccccc2)[C@@H]1CO,/,/,.,.
COc1ccccc1C#Cc1ccc2c(c1)O[C@@H](CN(C)C)[C@@H](C)CN([C@@H](C)CO)S2(=O)=O,/,.,.,.
CCCCCCC/C=N/NC(=O)CCCCCCC(=O)Nc1ccccc1O,/,.,/,/
CCS(=O)(=O)N1CC2(C1)CN(S(=O)(=O)c1cccc(OC)c1)[C@@H](CO)c1[nH]c3cc(OC)ccc3c12,/,/,-84.2,.
C[C@H]1CN([C@@H](C)CO)S(=O)(=O)c2ccc(C#Cc3cccnc3)cc2O[C@@H]1CN(C)C,.,.,.,.
COc1ccc2c3c([nH]c2c1)[C@H](CO)N(C(=O)Cc1ccccn1)CC31CCN(Cc2ccccn2)CC1,/,/,.,.
COc1ccccc1-c1ccc2c(c1)[C@@H]1[C@@H](CCN1C(=O)C1CCCCC1)[C@@H](CO)N2,.,/,-85.0,/
C[C@H]1CCCCO[C@@H](CN(C)Cc2ccccc2)[C@@H](C)CN([C@@H](C)CO)C(=O)c2cc(NC(=O)Nc3ccc(F)cc3)ccc2O1,.,.,-86,.
COc1ccc(C#Cc2ccc([C@@H]3[C@@H](CO)N4C(=O)CN(C(=O)c5ccccc5)C[C@H]34)cc2)cc1,/,/,-87,.
O=C(NCC[C@H]1CC[C@H](NS(=O)(=O)c2cccc(F)c2)[C@H](CO)O1)C1CCCC1,/,.,.,.
Cc1ccc(N(CC(=O)Nc2ccc(F)cc2)S(=O)(=O)N2CCCC2)cc1,/,.,/,/
C[C@@H]1CN([C@@H](C)CO)C(=O)c2cc(NC(=O)C3CCCCC3)ccc2O[C@@H](C)CCCCO[C@@H]1CN(C)S(=O)(=O)c1ccc(F)cc1,.,.,-81.8,.
O=C(NCC[C@H]1CC[C@@H](NC(=O)C2CCCC2)[C@H](CO)O1)c1ccc(F)cc1,/,.,.,.
Nc1cc(N)nc(SCc2cccnc2)n1,/,.,/,/
C/C=C/c1ccc2c(c1)O[C@H](CN(C)C(=O)Nc1cccc(F)c1)[C@H](C)CN([C@@H](C)CO)S2(=O)=O,.,.,.,.
COc1ccc(S(=O)(=O)N(C)C[C@@H]2Oc3c(NC(=O)CCCCCC(=O)Nc4ccccc4N)cccc3C(=O)N([C@H](C)CO)C[C@@H]2C)cc1,/,.,-85,.
CCCNC(=O)N1CCC2(CC1)CN(Cc1cccc(F)c1)[C@H](CO)c1[nH]c3cc(OC)ccc3c12,/,/,-83.1,.
SMILES,T cruzi growth,IDH1 R132H inh,Pf Dd2 inh,GASC1 inh
CO[C@H]1CN(C)C(=O)c2cc(NC(=O)NC3CCCCC3)ccc2OC[C@H](C)N(CCc2ccccc2)C[C@@H]1C,.,.,.,.
COCC(=O)N1[C@H](C#N)[C@@H](c2ccccc2-c2ccccc2)[C@H]1CO,/,/,-93,.
O=C(N[C@@H]1CC[C@@H](CCNS(=O)(=O)c2ccccc2)O[C@H]1CO)c1cnccn1,.,.,.,.
CC(C)C#Cc1cnc2c(c1)C(=O)N([C@H](C)CO)C[C@H](C)[C@H](CN(C)Cc1ccccn1)O2,.,.,.,.
N#C[C@H]1[C@@H](c2ccc(C#Cc3ccccc3F)cc2)[C@H](CO)N1C(=O)C1CCCC1,/,/,.,.
O=C(C[C@@H]1C[C@H]2c3cc(NC(=O)NC4CCCC4)ccc3O[C@H]2[C@H](CO)O1)NC1CCCCC1,.,.,.,.
Cc1ccccc1S(=O)(=O)N1CC(=O)N2[C@H](C1)[C@@H](c1ccc(C#Cc3ccccc3)cc1)[C@@H]2CO,/,/,-82,.
C[C@@H]1CCCCO[C@@H](CN(C)S(=O)(=O)c2ccc(Cl)cc2)[C@@H](C)CN([C@@H](C)CO)C(=O)c2cc(NC(=O)Nc3ccc(C(F)(F)F)cc3)ccc2O1,.,/,-83,.
C[C@@H]1CN([C@H](C)CO)C(=O)c2ccccc2-c2ccccc2CO[C@@H]1CN(C)Cc1ccc(-c2ccccc2)cc1,/,/,-83,.
C[C@@H]1CCCCO[C@H](CN(C)Cc2ccc(Cl)c(Cl)c2)[C@@H](C)CN([C@@H](C)CO)C(=O)c2cc(NC(=O)Cc3ccccc3)ccc2O1,.,.,-86,.
C[C@@H]1CN([C@@H](C)CO)C(=O)c2c(c3ccccc3n2C)-c2ccccc2CO[C@@H]1CN(C)Cc1cccc2c1OCCCO2,/,/,-84.8,.
C[C@H]1CN([C@@H](C)CO)S(=O)(=O)c2ccc(C#Cc3cccc(F)c3)cc2O[C@@H]1CN(C)C,.,71,.,55
COc1ccc2c3c([nH]c2c1)[C@H](CO)N(Cc1cc(F)ccc1F)CC31CN(C(=O)C2CCC2)C1,/,/,-88,.
C[C@@H]1CCCCO[C@H](CN(C)C(=O)C2CCCCC2)[C@@H](C)CN([C@@H](C)CO)C(=O)c2cc(NC(=O)Nc3ccc(F)cc3)ccc2O1,.,.,-90,.
C[C@@H]1CCCCO[C@@H](CN(C)S(=O)(=O)c2ccc(F)cc2)[C@H](C)CN([C@H](C)CO)C(=O)c2cc(NS(=O)(=O)c3cccs3)ccc2O1,.,/,.,.
CCS(=O)(=O)N1CCC2(CC1)CN(S(=O)(=O)c1ccc(C)cc1)[C@@H](CO)c1[nH]c3cc(OC)ccc3c12,/,/,-89.5,.
CCCN(C)C[C@@H]1OCCCC[C@@H](C)Oc2ccc(NC(=O)c3ccccc3)cc2C(=O)N([C@H](C)CO)C[C@@H]1C,.,.,-83.0!,.
Cc1noc(C)c1S(=O)(=O)Nc1ccc2c(c1)C(=O)N([C@H](C)CO)C[C@@H](C)[C@@H](CN(C)Cc1ccc(C(F)(F)F)cc1)OCCCC[C@@H](C)O2,.,/,.,.
O=C(C[C@H]1C=C[C@@H](NC(=O)Nc2ccc3c(c2)OCO3)[C@@H](CO)O1)NCc1ccc(Cl)cc1,/,/,.,.
COc1ccc(S(=O)(=O)N(C)C[C@@H]2OCCCC[C@H](C)Oc3ccc(NS(=O)(=O)c4ccc(Cl)cc4)cc3C(=O)N([C@H](C)CO)C[C@@H]2C)cc1,/,.,-89.1,.
